Drawing on ChEMBL document CHEMBL1129038, “Studies on selectin blocker. 1. Structure-activity relationships of sialyl Lewis X analogs” (J Med Chem, 1996), this text covers IC50 for six molecules.

Each structure is given as a SMILES string.

Assay [1] concerns the target T1, E-selectin (Homo sapiens, UniProt P16581).
T1 sequence (P16581 whole entry): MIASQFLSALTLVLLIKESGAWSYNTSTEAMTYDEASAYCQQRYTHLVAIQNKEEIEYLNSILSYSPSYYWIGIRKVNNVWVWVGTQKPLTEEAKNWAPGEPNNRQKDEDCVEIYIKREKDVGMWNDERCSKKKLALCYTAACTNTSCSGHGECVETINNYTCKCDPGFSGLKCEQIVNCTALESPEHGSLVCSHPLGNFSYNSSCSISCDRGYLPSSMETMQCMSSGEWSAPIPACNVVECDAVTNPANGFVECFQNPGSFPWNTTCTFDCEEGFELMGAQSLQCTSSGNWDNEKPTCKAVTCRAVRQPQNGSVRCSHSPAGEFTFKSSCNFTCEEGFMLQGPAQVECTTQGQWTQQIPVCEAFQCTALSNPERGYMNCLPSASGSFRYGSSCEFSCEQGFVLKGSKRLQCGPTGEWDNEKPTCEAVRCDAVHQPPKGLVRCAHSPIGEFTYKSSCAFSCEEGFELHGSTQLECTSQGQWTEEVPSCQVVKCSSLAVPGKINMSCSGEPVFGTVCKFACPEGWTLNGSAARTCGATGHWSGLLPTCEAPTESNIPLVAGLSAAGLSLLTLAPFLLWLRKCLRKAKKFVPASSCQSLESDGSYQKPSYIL
The experiment in a line: Inhibitory activity against human chimeric E-selectin-Ig. Summed up: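 Competitive ELISA. sLeX-pentaceramide was adsorbed at 100 pmol per well and blocked with 5% BSA-PBS. E-selectin-Ig fusion (lectin, EGF and two complement regulatory repeats on human IgG1 hinge/CH2/CH3; cDNA from HUVEC mRNA) was precomplexed 30 min with biotin-anti-human IgG(Fc)/streptavidin-alkaline phosphatase. Compound at 100, 25, 6.25 or 1.56 µM final was preincubated with the complex 30 min, then 37 °C for 45 min. pNPP read at 405 nm; duplicates.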

Assay [2] deals with T2, P-selectin (Homo sapiens, UniProt P16109).
T2 sequence (P16109 whole entry): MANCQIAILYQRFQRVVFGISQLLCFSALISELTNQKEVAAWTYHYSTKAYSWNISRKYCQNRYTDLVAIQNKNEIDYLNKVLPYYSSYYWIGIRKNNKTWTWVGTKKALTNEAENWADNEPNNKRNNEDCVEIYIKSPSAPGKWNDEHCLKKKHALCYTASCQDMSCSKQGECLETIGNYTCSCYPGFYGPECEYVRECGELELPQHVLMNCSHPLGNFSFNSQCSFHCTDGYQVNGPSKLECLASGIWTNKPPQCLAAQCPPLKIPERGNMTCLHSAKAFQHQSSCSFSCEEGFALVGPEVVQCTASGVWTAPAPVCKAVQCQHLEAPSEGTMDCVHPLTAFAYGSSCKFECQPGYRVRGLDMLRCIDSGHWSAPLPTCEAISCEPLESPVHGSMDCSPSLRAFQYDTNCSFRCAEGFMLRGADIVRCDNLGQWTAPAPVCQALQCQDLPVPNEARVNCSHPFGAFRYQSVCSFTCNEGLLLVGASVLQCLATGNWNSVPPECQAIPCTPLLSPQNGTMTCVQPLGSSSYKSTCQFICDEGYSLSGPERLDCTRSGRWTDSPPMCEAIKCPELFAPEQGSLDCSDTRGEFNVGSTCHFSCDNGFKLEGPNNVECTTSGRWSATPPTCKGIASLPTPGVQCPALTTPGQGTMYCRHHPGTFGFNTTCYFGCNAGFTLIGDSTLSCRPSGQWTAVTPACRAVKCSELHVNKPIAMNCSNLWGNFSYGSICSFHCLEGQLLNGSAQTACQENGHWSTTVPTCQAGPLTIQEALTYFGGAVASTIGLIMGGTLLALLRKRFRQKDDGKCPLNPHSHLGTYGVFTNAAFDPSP
As to the kind of experiment: Inhibitory activity against human chimeric Selectin P-Ig. The gist of the method:
(§1)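 Competition against binding of the sLeX pentasaccharide ceramide ligand to purified selectin-Ig. The fusions carry the lectin, EGF and two complement regulatory repeats on the human IgG1 hinge/Fc and were expressed in COS7 (transient) or CHO (stable) cells. The P-selectin cDNA came from HUVEC mRNA and the L-selectin cDNA from Jurkat mRNA, both by RT-PCR.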

The target of assay [3] is T3, L-selectin (Homo sapiens, UniProt P14151).
T3 sequence (P14151 whole entry): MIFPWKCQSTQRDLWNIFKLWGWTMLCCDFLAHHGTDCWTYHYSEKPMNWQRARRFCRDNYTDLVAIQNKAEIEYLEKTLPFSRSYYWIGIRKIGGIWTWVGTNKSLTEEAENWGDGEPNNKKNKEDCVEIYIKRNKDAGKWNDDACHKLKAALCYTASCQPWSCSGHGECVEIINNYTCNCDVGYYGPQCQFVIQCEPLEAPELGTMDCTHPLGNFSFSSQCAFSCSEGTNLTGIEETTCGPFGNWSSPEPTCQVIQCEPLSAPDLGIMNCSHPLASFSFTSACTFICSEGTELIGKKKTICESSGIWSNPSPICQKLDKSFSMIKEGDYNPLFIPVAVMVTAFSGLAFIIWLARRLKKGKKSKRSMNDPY
As to the kind of experiment: Inhibitory activity against human chimeric L-selectin-Ig. The gist of the method:
as §1

The IC50 is the concentration that inhibits the measured activity by half. As to `CC(=O)N[C@H]1[C@H]([C@H](O)[C@H](O)CO)O[C@@](O[C@@H]2[C@H](O)[C@@H](O)[C@H](O[C@H]3[C@H](O[C@@H]4O[C@@H](C)[C@@H](O)[C@@H](O)[C@@H]4O)[C@@H](O)CO[C@@H]3CO)O[C@@H]2O)(C(=O)O)C[C@@H]1O`, the results for the IC50 in assay [1], in assay [2] and in assay [3] were 240 µM, over 1000 µM and 220 µM, respectively.
On to `C[C@@H]1O[C@@H](O[C@@H]2CCO[C@H](CO)[C@H]2O[C@@H]2O[C@H](CO)[C@H](O)[C@H](OP(=O)(O)O)[C@H]2O)[C@@H](O)[C@H](O)[C@@H]1O`, for which the IC50 in assay [1] was over 1000 µM; in assay [2], over 1000 µM; in assay [3], 420 µM.
Turning to `C[C@@H]1O[C@@H](O[C@@H]2CCO[C@H](CO)[C@H]2O[C@@H]2O[C@H](CO)[C@H](O)[C@H](OS(=O)(=O)O)[C@H]2O)[C@@H](O)[C@H](O)[C@@H]1O`, the figures for the IC50 in assay [1], in assay [2] and in assay [3] were over 1000 µM, 560 µM and over 1000 µM, respectively.
On to `CC(=O)N[C@H]1CO[C@H](CO)[C@@H](O[C@@H]2O[C@H](CO)[C@H](O)[C@H](OS(=O)(=O)O)[C@H]2O)[C@@H]1O[C@@H]1O[C@@H](C)[C@@H](O)[C@@H](O)[C@@H]1O`, for which the IC50 in assay [1], in assay [2] and in assay [3] was over 1000 µM throughout.
Turning to `C[C@@H]1O[C@@H](O[C@H]2[C@H](O[C@@H]3O[C@H](CO)[C@H](O)[C@H](OS(=O)(=O)O)[C@H]3O)[C@@H](CO)OC[C@@H]2O)[C@@H](O)[C@H](O)[C@@H]1O`, the IC50 is over 1000 µM in assay [1], 670 µM in assay [2] and over 1000 µM in assay [3].
With `CC(=O)N[C@H]1[C@H]([C@H](O)[C@H](O)CO)O[C@@](O[C@H]2[C@@H](O)[C@@H](CO)O[C@@H](O[C@@H]([C@H](O[C@@H]3O[C@@H](C)[C@@H](O)[C@@H](O)[C@@H]3O)[C@H](C=O)NC(C)=O)[C@H](O)CO)[C@@H]2O)(C(=O)O)C[C@@H]1O` [SIALYL LEWIS X], the figures for the 50% inhibitory concentration (IC50) in assay [1], in assay [2] and in assay [3] were 600 µM, over 1000 µM and over 1000 µM, respectively.
